Source: PubChem
mABHD4 FP: inhibitors of mouse ABHD4 | Q8VD66 | actives 0.54% (n = 370,000) | inhibition, % at 8.92 µM | purified mABHD4, FP-Rh probe fluorescence polarization;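 active = inhibition exceeding the mean over every tested compound plus 3 SD, cut at about 30% in these data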;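 note: 0% = plate median of compound wells and 100% = S159A mutant with DMSO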
Target sequence (Q8VD66 whole entry, looked up): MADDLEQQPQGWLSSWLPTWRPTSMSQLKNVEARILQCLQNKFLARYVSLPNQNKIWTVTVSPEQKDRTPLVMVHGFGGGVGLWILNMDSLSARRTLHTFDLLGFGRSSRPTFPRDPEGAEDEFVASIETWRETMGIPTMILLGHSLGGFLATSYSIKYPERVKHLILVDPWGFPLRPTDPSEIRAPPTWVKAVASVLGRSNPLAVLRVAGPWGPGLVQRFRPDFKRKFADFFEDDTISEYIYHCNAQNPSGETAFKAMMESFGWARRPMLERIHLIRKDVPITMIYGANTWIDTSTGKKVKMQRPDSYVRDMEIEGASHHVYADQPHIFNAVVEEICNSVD
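Material: mouse ABHD4 enzyme, wild type; Benchmarks: S159A mutant high control, sample median low control; Buffer or medium: HEPES pH 7.0, NaCl, Pluronic buffer; Signal: fluorescence polarization; Read-out: percent inhibition of probe binding, normalized to plate controls; Timing: pre-incubation 45 min, probe exposure 60 min, at 25 °C; Dosing: 8.92 µM, single dose.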
SIAE inh: human SIAE inhibition, primary screen. inhibition, % at 9.66 µM. actives 0.69% (n = 370,000). Q9HAT2. AID 1053197. SIAE FP-Rh probe binding, fluorescence polarization;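 active = inhibition above a cutoff: mean of compounds within the control limits plus 3 SD of those, cut at about 17% in these data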;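 note: 0% = plate median of compound wells and 100% = probe without SIAE protein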
PRMT1 FP inh: PRMT1 (human) inhibition, primary screen. Q99873. recombinant PRMT1, activity-based probe fluorescence polarization. inhibition, % at 2.79 µM. actives 1.3% (n = 370,000);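 active = inhibition above about 21% made by adding two undisclosed values, limit read from the data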
TCR-CD3 inh: blocks the human TCR-CD3 interaction; inhibition, % at 9.4 µM; actives 0.37% (n = 360,000); TAMRA-labeled TCR probe fluorescence, biochemical; in the data active = inhibition above about 19%;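 note: recombinant mutant TCR 2C K166C tagged with TAMRA read by polarization; 0% = receptor in buffer alone and 100% = receptor with positive control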
HTRA1 inh: HTRA1 (human) protease inhibition. recombinant HTRA1, FP-rhodamine activity-based probe, fluorescence polarization. inhibition, % at 5.96 µM. actives 0.5% (n = 340,000); in the data active = inhibition above about 36%;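 note: 0% = enzyme with DMSO and 100% = wells lacking enzyme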
PRMT1 inh conf: confirmation of human PRMT1 inhibitors. shares compounds with PRMT1 FP inh. recombinant His-PRMT1, activity-based probe fluorescence polarization. inhibition, % at 2.79 µM. actives 42% (n = 3,300). AID 687036;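 active = mean inhibition across replicates above the hit cutoff derived for the earlier primary screen, cut at about 22% in these data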
ABHD4 confirm: confirmation of mouse ABHD4 inhibitors; shares compounds with mABHD4 FP; purified mABHD4, FP-Rh probe fluorescence polarization; inhibition, % at 8.92 µM; actives 55% (n = 1,800);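 active = mean inhibition across replicates above the hit cutoff set in the primary screen, cut at about 30% in these data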;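 note: 0% = wild-type ABHD4 with DMSO and 100% = catalytically dead S159A mutant with DMSO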
SIAE confirm: human SIAE inhibition, confirmation; shares compounds with SIAE inh; SIAE FP-Rh activity-based probe, fluorescence polarization; inhibition, % at 9.66 µM; actives 13% (n = 2,300);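 active = mean inhibition of the replicates above the hit cutoff set in the primary screen, cut at about 17% in these data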;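 note: 0% = SIAE with DMSO and probe and 100% = probe without SIAE; inhibitors lower polarization as more probe stays unbound to SIAE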
The depositor's hits bear a star. The list is not random: actives were taken first. Their share in the collection is about 2.5%.

Results for C=CCN1[C@@H](C)COc2cc(N3CCSCC3)ccc2S1(=O)=O ?
mABHD4 FP: -6; SIAE inh: -6; PRMT1 FP inh: 3

Results for CCOC(=O)c1c(N)sc2c1CCCC2 ?
mABHD4 FP: 4; SIAE inh: 2; PRMT1 FP inh: 6; TCR-CD3 inh: 4; HTRA1 inh: -1

Results for N/C(Cc1cccc2ccccc12)=N\OC(=O)c1ccccc1F ?
mABHD4 FP: 48*; SIAE inh: 41*; PRMT1 FP inh: 49*; TCR-CD3 inh: 15; HTRA1 inh: 1; PRMT1 inh conf: 4; ABHD4 confirm: 3; SIAE confirm: -8

What do the screens show for `Clc1ccc2nc(CNc3nc(N4CCOCC4)nc4c3ncn4-c3ccsc3)[nH]c2c1`?
mABHD4 FP: -12; SIAE inh: 3; PRMT1 FP inh: 0

What do the screens show for `CC(C)(C)N(NC(=O)NCCCl)C(=O)c1ccccc1Cl`?
mABHD4 FP: -1; SIAE inh: -5; PRMT1 FP inh: -2

How did Cc1nc(N)sc1-c1csc(Nc2cccc(O)c2)n1 do in these assays?
mABHD4 FP: 21; SIAE inh: 17*; PRMT1 FP inh: 25*; TCR-CD3 inh: 5; HTRA1 inh: 16; PRMT1 inh conf: 5; SIAE confirm: -3

Results for CCOC(=O)CC[C@H]1CC[C@]2(CCCN(S(C)(=O)=O)C2)O1 ?
mABHD4 FP: -4; SIAE inh: 9; PRMT1 FP inh: -5

What do the screens show for `C=CCSC1=N/C(=C\c2cc(OCC)c(OC(C)=O)c([N+](=O)[O-])c2)C(=O)S1`?
mABHD4 FP: 37*; SIAE inh: -11; PRMT1 FP inh: 28*; TCR-CD3 inh: 6; HTRA1 inh: 28; PRMT1 inh conf: 8; ABHD4 confirm: 85*

How did COC(=O)C1=C(C)N(Cc2cccc(C(F)(F)F)c2)C(=NCc2ccc(OC)cc2)NC1c1cccc(C(F)(F)F)c1 (centres undefined) do in these assays?
mABHD4 FP: 31*; SIAE inh: -4; PRMT1 FP inh: 0; TCR-CD3 inh: -1; ABHD4 confirm: 41*

How did CCN(CC)Cc1c(O)ccc2c1O/C(=C\C=C\c1ccccc1)C2=O do in these assays?
mABHD4 FP: 3; SIAE inh: -5; PRMT1 FP inh: 19; TCR-CD3 inh: 8; HTRA1 inh: 0

What do the screens show for `COc1ccc(N=Nc2nc3ccc(Br)cc3n2C)cc1`?
mABHD4 FP: 6; SIAE inh: 18*; PRMT1 FP inh: 133*; TCR-CD3 inh: 13; HTRA1 inh: 12; PRMT1 inh conf: 7; SIAE confirm: 0

What do the screens show for `COC(=O)C1CN(C2CCCC2)CCS(=O)(=O)N1Cc1ccc(C)cc1` (centres undefined)?
mABHD4 FP: 0; SIAE inh: 5; PRMT1 FP inh: 1

What do the screens show for `COc1ccc(N2C(=O)CC(Sc3nc(C)cc(C)c3C#N)C2=O)cc1` (centres undefined)?
mABHD4 FP: 1; SIAE inh: 0; PRMT1 FP inh: 7; TCR-CD3 inh: 2; HTRA1 inh: -2

What do the screens show for `CC(=O)N[C@@H]1C[C@@H]2O[C@@H](CO)CC[C@@H]2O[C@@H]1CCc1ccc(C#CC2(O)CCCC2)cc1`?
mABHD4 FP: -2; SIAE inh: -4; PRMT1 FP inh: -7

How did COc1cc(SSc2cc(OC)cc([N+](=O)[O-])c2N)c(N)c([N+](=O)[O-])c1 do in these assays?
mABHD4 FP: 29; SIAE inh: 25*; PRMT1 FP inh: 76*; TCR-CD3 inh: -8; HTRA1 inh: 17; PRMT1 inh conf: 90*; SIAE confirm: 2

How did COC1=C[C@H](C(=O)NC2CCN(Cc3ccccc3)CC2)[C@@]2(C)Cc3ccccc3[C@H]2CC1=O do in these assays?
mABHD4 FP: 1; SIAE inh: 1; PRMT1 FP inh: 0

What do the screens show for `NC(=S)n1[nH]c(-c2ccc([N+](=O)[O-])cc2)c(N=Nc2ccccc2[N+](=O)[O-])c1=O`?
mABHD4 FP: 16; SIAE inh: 3; PRMT1 FP inh: -4; TCR-CD3 inh: 0; HTRA1 inh: 0

What do the screens show for `O=c1c2c([N+](=O)[O-])cc([N+](=O)[O-])cc2sn1Cc1ccccc1`?
mABHD4 FP: 32*; SIAE inh: 25*; PRMT1 FP inh: 96*; TCR-CD3 inh: 0; HTRA1 inh: 9; PRMT1 inh conf: 97*; ABHD4 confirm: 26; SIAE confirm: 20*

What do the screens show for `COc1cc(/C=N/Nc2ccc(Cl)c(C(=O)O)c2)ccc1OC(=O)c1ccccc1F`?
mABHD4 FP: 16; SIAE inh: 9; PRMT1 FP inh: 5; TCR-CD3 inh: -1; HTRA1 inh: -4

What do the screens show for `O=C(c1ccc2nc(-c3ccco3)c(-c3ccco3)nc2c1)N1CCN(c2ccccc2)CC1`?
mABHD4 FP: 32*; SIAE inh: 32*; PRMT1 FP inh: 54*; TCR-CD3 inh: -5; HTRA1 inh: -4; PRMT1 inh conf: 4; ABHD4 confirm: -3; SIAE confirm: 3

Results for CN(C)c1ccc2cc(S(=O)(=O)O)cc(O)c2c1 ?
mABHD4 FP: 78*; SIAE inh: 2; PRMT1 FP inh: 102*; TCR-CD3 inh: -3; HTRA1 inh: 36; PRMT1 inh conf: 33*; ABHD4 confirm: 54*

How did O=C1/C(=C/c2ccco2)SC(=S)N1CC1CCCO1 (centres undefined) do in these assays?
mABHD4 FP: 32*; SIAE inh: 9; PRMT1 FP inh: 35*; TCR-CD3 inh: -11; PRMT1 inh conf: 6; ABHD4 confirm: 5

What do the screens show for `C=Cc1ccc(C(=O)Nc2nnc(-c3cccnc3)s2)cc1`?
mABHD4 FP: -10; SIAE inh: 13; PRMT1 FP inh: -3

How did Cc1cc(C)c2sc(C)[n+](CCCS(=O)(=O)[O-])c2c1 do in these assays?
mABHD4 FP: -1; SIAE inh: -3; PRMT1 FP inh: 51*; TCR-CD3 inh: -8; HTRA1 inh: 2; PRMT1 inh conf: 32*

How did CC(Sc1nnc(C2CC2)n1C1CC1)C(=O)Nc1cccc(S(=O)(=O)N(C)C)c1 (centres undefined) do in these assays?
mABHD4 FP: 7; SIAE inh: 6; PRMT1 FP inh: 37*; TCR-CD3 inh: 5; HTRA1 inh: 6; PRMT1 inh conf: 0

How did CC(=O)c1ccc2c(c1)N(C)c1ccccc1S2 do in these assays?
mABHD4 FP: 13; SIAE inh: 3; PRMT1 FP inh: 2; TCR-CD3 inh: 0; HTRA1 inh: 11
